Here are results for one molecule from ChEMBL document CHEMBL4177662, “Phosphamide-containing diphenylpyrimidine analogues (PA-DPPYs) as potent focal adhesion kinase (FAK) inhibitors with enhanced activity against pancreatic cancer cell lines” (Bioorg Med Chem, 2017).

Assay [1] is described as follows: Antiproliferative activity against human HPDE6c7 cells after 72 hrs by MTT assay. The class given is cell-based. As to conditions: HPDE6c7, 72 h. Put shortly:
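Cells grown in DMEM with 10% FBS and 1% penicillin-streptomycin at 37 °C, 5% CO2. Seeded at 4,000 to 5,000 cells/well, cultured one day, then exposed to compounds for 72 h at 1.25 to 40 μmol/L, five replicates per concentration. MTT absorbance read at 570 nm. IC50 from five-point dose-response curves; mean of at least three separate experiments.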

Assay [2] deals with ASPC1. Briefly: Induction of apoptosis in human Aspc-1 cells assessed as necrotic cells at 10 uM after 72 hrs by Annexin V-FITC/propidium iodide staining-based flow cytometry (reference value: 0%). It counts as functional. The gist of the method: (§1)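 AsPC-1 cells (3 to 5×10^5 per well) were treated with DMSO solvent control or compound for 72 h in medium with 5% FBS. Cells were then stained with Annexin V-FITC and propidium iodide and analysed by flow cytometry. One representative experiment shown.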
(Flow cytometry measures light scatter and fluorescence of single cells or particles in a stream.)

Assay [3] relates to ASPC1. Kind of assay: Induction of apoptosis in human Aspc-1 cells assessed as viable cells at 10 uM after 72 hrs by Annexin V-FITC/propidium iodide staining-based flow cytometry (reference value: 100%). The class given is functional. The following applies: ASPC1, 72 h, read-out: Activity. Put shortly: as §1
The test system of assay [4] is ASPC1. Briefly: Cell cycle arrest in human Aspc-1 cells assessed as accumulation at G0/G1 phase at 2.5 uM after 72 hrs by propidium iodide staining-based flow cytometry (reference value: 39.41%). It counts as functional.
Assay [5] concerns the target Tyrosine-protein kinase receptor UFO (Homo sapiens) (UniProt P30530). Briefly: Inhibition of GST-tagged human AXL (473 end residues) at 100 nM relative to control. Put shortly: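 SelectScreen biochemical kinase profiling service; percent inhibition of each kinase at a single compound concentration of 100 nM.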
Assay [6] relates to Epidermal growth factor receptor (Homo sapiens), P00533 [T790M]. Briefly: Inhibition of recombinant GST-tagged human EGFR cytoplasmic domain (668 to 1210 residues) T790M mutant expressed in baculovirus expression system at 100 nM relative to control. The gist of the method: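 Part of a small kinase-panel profile run by an outsourced biochemical profiling service. The test compound was given at a single concentration of 100 nM, and activity was reported as percent inhibition rate.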

The next assay deals with BXPC-3. Briefly: Antiproliferative activity against human BxPC3 cells assessed as cell viability at 4 uM after 24 hrs by MTT assay (reference value: 100%). The class given is functional. As to conditions: BXPC-3, 24 h, read-out: Activity. For orientation: Tetrazolium assays rely on reduction of a dye to a coloured formazan, in cell work by metabolically active cells.
Assay [7] has as its system PANC-1 (human). Kind of assay: Antiproliferative activity against human PANC-1 cells assessed as cell viability at 4 uM after 72 hrs by MTT assay (reference value: 97%). The following applies: PANC-1, 72 h.
Assay [8] has as its system PANC-1 (human). Briefly: Antiproliferative activity against human PANC-1 cells assessed as cell viability at 8 uM after 48 hrs by MTT assay (reference value: 98.8%). The following applies: PANC-1, 48 h.

Tyrosine-protein kinase receptor UFO (Homo sapiens), sequence (P30530 whole entry, the tested form may be a part): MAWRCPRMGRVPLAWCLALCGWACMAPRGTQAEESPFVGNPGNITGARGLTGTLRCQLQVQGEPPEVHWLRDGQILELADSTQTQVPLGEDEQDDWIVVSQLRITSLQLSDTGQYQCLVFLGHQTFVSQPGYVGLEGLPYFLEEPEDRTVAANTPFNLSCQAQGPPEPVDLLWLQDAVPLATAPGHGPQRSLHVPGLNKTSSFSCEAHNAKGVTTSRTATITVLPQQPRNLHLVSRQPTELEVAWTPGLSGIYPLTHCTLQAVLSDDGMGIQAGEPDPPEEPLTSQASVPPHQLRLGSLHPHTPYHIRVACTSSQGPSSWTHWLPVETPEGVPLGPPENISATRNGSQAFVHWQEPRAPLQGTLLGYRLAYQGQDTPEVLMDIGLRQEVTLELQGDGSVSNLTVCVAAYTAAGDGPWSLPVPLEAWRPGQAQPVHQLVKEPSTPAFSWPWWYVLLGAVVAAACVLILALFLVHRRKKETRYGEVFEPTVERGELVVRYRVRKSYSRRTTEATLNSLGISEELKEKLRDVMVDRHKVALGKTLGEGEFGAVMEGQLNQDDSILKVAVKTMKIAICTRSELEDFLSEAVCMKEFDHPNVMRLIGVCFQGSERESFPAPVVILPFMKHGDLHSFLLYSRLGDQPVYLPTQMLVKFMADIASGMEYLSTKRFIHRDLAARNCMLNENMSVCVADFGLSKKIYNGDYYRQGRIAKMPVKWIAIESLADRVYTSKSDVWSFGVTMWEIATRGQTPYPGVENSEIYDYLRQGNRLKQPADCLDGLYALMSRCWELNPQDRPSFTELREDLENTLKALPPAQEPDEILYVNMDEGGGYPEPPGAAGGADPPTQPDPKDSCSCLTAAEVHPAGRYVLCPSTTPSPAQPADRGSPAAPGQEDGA
Epidermal growth factor receptor (Homo sapiens), P00533 [T790M], sequence (P00533 whole entry T790M, the tested form may be a part): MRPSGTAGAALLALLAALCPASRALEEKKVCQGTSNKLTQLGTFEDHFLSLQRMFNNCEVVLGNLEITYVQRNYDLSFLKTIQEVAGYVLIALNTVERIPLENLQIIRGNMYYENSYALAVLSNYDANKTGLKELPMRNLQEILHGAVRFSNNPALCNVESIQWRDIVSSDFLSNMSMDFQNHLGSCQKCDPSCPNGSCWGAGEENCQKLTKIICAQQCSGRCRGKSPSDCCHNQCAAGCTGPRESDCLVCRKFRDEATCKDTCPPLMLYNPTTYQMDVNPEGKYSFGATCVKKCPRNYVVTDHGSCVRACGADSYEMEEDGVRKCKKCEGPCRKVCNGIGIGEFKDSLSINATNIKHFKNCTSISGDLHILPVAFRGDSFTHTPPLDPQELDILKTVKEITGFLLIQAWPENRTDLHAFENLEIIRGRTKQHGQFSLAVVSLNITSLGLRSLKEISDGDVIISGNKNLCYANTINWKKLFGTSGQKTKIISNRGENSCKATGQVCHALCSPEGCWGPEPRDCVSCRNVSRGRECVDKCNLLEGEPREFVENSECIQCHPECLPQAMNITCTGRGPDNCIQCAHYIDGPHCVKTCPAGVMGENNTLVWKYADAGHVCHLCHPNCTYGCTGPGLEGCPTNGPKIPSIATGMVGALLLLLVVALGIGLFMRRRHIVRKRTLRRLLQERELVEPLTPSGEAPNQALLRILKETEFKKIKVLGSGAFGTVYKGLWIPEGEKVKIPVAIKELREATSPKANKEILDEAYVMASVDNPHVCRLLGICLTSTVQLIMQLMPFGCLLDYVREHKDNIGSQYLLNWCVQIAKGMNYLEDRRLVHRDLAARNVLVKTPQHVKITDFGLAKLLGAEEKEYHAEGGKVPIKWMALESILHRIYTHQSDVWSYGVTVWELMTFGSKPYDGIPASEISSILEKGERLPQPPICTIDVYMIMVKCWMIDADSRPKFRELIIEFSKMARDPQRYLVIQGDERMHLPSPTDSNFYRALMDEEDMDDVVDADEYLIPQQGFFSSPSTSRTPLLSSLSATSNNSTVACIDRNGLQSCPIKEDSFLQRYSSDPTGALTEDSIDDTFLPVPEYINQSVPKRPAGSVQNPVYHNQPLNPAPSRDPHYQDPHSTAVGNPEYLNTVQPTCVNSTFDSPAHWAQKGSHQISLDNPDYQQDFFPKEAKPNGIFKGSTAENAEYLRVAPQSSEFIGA

In the case of `CCOP(=O)(CCCOc1ccc(Nc2ncc([N+](=O)[O-])c(Nc3ccccc3C(=O)NC)n2)cc1)N1CCOCC1` (centres undefined), in [1], the IC50 was more than 20 µM. For the same molecule, the values for the Activity with ASPC1 [2] and with ASPC1 [4] were 0.4% and 38.18%, respectively. Besides, the viability at 10 µM in the assay with ASPC1 [3] was 7.7%. Further, the inhibition was 60% in assay [5] and 45% in [6]. The viability at 4 µM in the assay with BXPC-3 is 88.5%; with PANC-1 (human) [7], 58.4%. Moreover, the viability at 8 µM in the assay on PANC-1 (human) [8] worked out at 29.5%.

For orientation: IC50 means the concentration that inhibits the measured activity by half. A low value points to greater potency. In general, inhibition refers to the percentage by which the read-out fell short of the control.
